Activity calls are given as the source filed them. The rule behind the calls is not given here.
Columns and labels:
[1] = test system: MDA-MB-231; experiment: Cytotoxicity against human MDA-MB-231 cells assessed as viable cells at 5 uM after 72 hrs by MTT assay in absence of serum relative to control; assay type: functional; conditions: MDA-MB-231, 72 h, read-out: Activity
Outline: (§1)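 MDA-MB-231 cells were seeded at 5000 per well in serum-containing medium and dosed the next day, with or without serum, at the stated concentrations (1 and 5 µM in the serum-free figure). After 72 h, MTT was added, formazan was dissolved in DMSO and absorbance read at 595 nm. Six wells per condition; viability expressed as % of DMSO control.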

[2] = test system: MDA-MB-231; experiment: Cytotoxicity against human MDA-MB-231 cells assessed as viable cells at 1 uM after 72 hrs by MTT assay in absence of serum relative to control; assay type: functional; conditions: MDA-MB-231, 72 h, read-out: Activity; outline: as §1
[3] = test system: MDA-MB-231; experiment: Cell cycle arrest in human MDA-MB-231 cells assessed as accumulation at S phase at 5 uM after 72 hrs by propidium iodide staining-based flow cytometric analysis in absence of serum (reference value: 6.19%); assay type: functional
[4] = test system: MDA-MB-231; experiment: Cell cycle arrest in human MDA-MB-231 cells assessed as accumulation at subG1 phase at 5 uM after 72 hrs by propidium iodide staining-based flow cytometric analysis in absence of serum (reference value: 2.15%); assay type: functional
[5] = test system: MDA-MB-231; experiment: Cytotoxicity against human MDA-MB-231 cells assessed as decrease in cell viability at 1 to 5 uM after 72 hrs by MTT assay in presence of serum; assay type: functional, cell-based; outline: as §1
[6] = test system: MDA-MB-231; experiment: Cell cycle arrest in human MDA-MB-231 cells assessed as accumulation at G0/G1 phase at 5 uM after 72 hrs by propidium iodide staining-based flow cytometric analysis in absence of serum (reference value: 84.87%); assay type: functional
[7] = test system: MDA-MB-231; experiment: Cell cycle arrest in human MDA-MB-231 cells assessed as accumulation at subG1 phase at 5 uM after 72 hrs by propidium iodide staining-based flow cytometric analysis in presence of serum (reference value: 1.99%); assay type: functional
[8] = test system: MDA-MB-231; experiment: Cell cycle arrest in human MDA-MB-231 cells assessed as accumulation at S phase at 5 uM after 72 hrs by propidium iodide staining-based flow cytometric analysis in presence of serum (reference value: 14.49%); assay type: functional
[9] = test system: MDA-MB-231; experiment: Cell cycle arrest in human MDA-MB-231 cells assessed as accumulation at G2/M phase at 5 uM after 72 hrs by propidium iodide staining-based flow cytometric analysis in absence of serum (reference value: 6.53%); assay type: functional
[10] = test system: MDA-MB-231; experiment: Cell cycle arrest in human MDA-MB-231 cells assessed as accumulation at G2/M phase at 5 uM after 72 hrs by propidium iodide staining-based flow cytometric analysis in presence of serum (reference value: 15.82%); assay type: functional
[11] = test system: MDA-MB-231; experiment: Cell cycle arrest in human MDA-MB-231 cells assessed as accumulation at G0/G1 phase at 5 uM after 72 hrs by propidium iodide staining-based flow cytometric analysis in presence of serum (reference value: 67.16%); assay type: functional
[12] = test system: MDA-MB-231; experiment: Cytotoxicity against human MDA-MB-231 cells assessed as cell viability after 72 hrs by MTT assay in absence of serum; assay type: functional, cell-based; conditions: MDA-MB-231, 72 h; outline: as §1

Compound	viability at 5 µM [1]	viability at 1 µM [2]	IC50 [12]	also measured
CC1(C)CC(=S)Nc2ccc(Cl)cc21	94.3%	85.7%		
CCCNC1=Nc2ccc(Cl)cc2C(C)(C)C1	82.4%	90.7%		
CCN(CC)CCCNC1=Nc2ccc(Cl)cc2C(C)(C)C1	36.1%	53.3%	2 µM	Activity [3]: 4.48%; Activity [4]: 4.77%; Activity [5]: Active; Activity [6]: 86.24%; Activity [7]: 1.64%; Activity [8]: 15.44%; Activity [9]: 4.27%; Activity [10]: 20.48%; Activity [11]: 61.75%
CC1(C)CC(N)=Nc2ccc(Cl)cc21	81%	80.5%		
CC1(C)CC(NCCCCO)=Nc2ccc(Cl)cc21	84.8%	87.6%		
CC1(C)CC(NCCCO)=Nc2ccc(Cl)cc21	84.2%	84.5%		
CN(C)CCCNC1=Nc2cccc(Cl)c2C(C)(C)C1	43.9%	60.5%	4.8 µM	
CN(C)CCNC1=Nc2ccc(Cl)cc2C(C)(C)C1	50.8%	66.9%	7 µM	
CN(C)CCCNC1=Nc2ccc(Cl)cc2C(C)(C)C1	38%	54.1%	2.1 µM	Activity [3]: 5.61%; Activity [4]: 7.63%; Activity [5]: Active; Activity [6]: 81.6%; Activity [7]: 1.53%; Activity [8]: 14.76%; Activity [9]: 4.73%; Activity [10]: 19.22%; Activity [11]: 64.06%
CC1(C)CC(NCc2ccccc2)=Nc2ccc(Cl)cc21	68.1%	88.8%		
NC1=Nc2ccccc2C(c2ccccc2)C1 (stereo not given)	86.3%	86.6%		
CNC1=Nc2ccc(Cl)cc2C(C)(C)C1	92.3%	91.9%		
CCNC1=Nc2ccc(Cl)cc2C(C)(C)C1	85.1%	89.7%		
CN(C)CCCNC1=Nc2cc(Cl)ccc2C(C)(C)C1	46.3%	68.4%	4 µM	
CC1(C)CC(NCCCN2CCOCC2)=Nc2ccc(Cl)cc21	70.3%	91.4%		
CC1(C)CC(=O)Nc2ccc(Cl)cc21	81.7%	82.3%		
